Measurements from ChEMBL document CHEMBL1129403, “Analogs of 3-hydroxy-1H-1-benzazepine-2,5-dione: structure-activity relationship at N-methyl-D-aspartate receptor glycine sites” (J Med Chem, 1996).
Several values for one entry are separate records, joined by “and”; a condition that tells them apart may be missing. Identical values can stand only once. Blank lines part the entries; values can stand above or below the compound they belong to.

Tests used:
[1] = Ratio of binding affinities of NMDA / AMPA
Outline: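 Steady-state selectivity index: Kb AMPA divided by Kb NMDA, with both Kb values taken from oocyte recordings.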

Glutamate NMDA receptor [2] = test: Inhibition of [3H]5,7-dichlorokynurenic acid(DCKA) binding to N-methyl-d-aspartate receptors(NMDA) of rat brain cortical membranes; assay type: cell membranes, Membrane
Outline: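 [³H]DCKA (15-20 nM) incubated with well-washed rat cortical membranes and nine concentrations (up to 100 µM) in 50 mM HEPES-KOH, pH 7.5, for 30 min on ice. Reaction stopped by filtration and filter-bound radioactivity counted by liquid scintillation. IC50 taken from a sigmoidal fit.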

[3] = biological target: T1, Glutamate receptor ionotropic, AMPA (Rattus norvegicus) (UniProt P19491+P19492+P19493+P19490); test: Inhibition of AMPA(glutamate) preferring non-NMDA receptors was measured in oocytes expressing rat brain poly(A)+ RNA. Number of cells examined are 4; assay type: functional, cell-based; conditions: Oocyte
Outline: (§1)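 Oocytes injected with rat cerebral cortex poly(A)+ RNA, two-electrode voltage clamp. Currents elicited by 10 µM AMPA. Kb derived from partial concentration-inhibition curves by generalized Cheng-Prusoff, using AMPA EC50 5.89 µM and slope 1.96.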

[4] = biological target: T1, Glutamate receptor ionotropic, AMPA (Rattus norvegicus); test: Inhibition of AMPA(glutamate) preferring non-NMDA receptors was measured in cultured rat cortical neurons. Number of cells examined are 3
[5] = biological target: T2, Glutamate NMDA receptor (Rattus norvegicus) (UniProt P35439+Q00959+Q00960+Q00961+Q62645+Q8VHN2+Q9R1M7); test: Inhibition of NMDA(glycine) receptors was measured in oocytes expressing cloned rat brain receptor subunits (NR1a/2C). Number of cells examined are 3; assay type: functional, cell-based; conditions: Oocyte
Glutamate NMDA receptor [6] = test: Compound was tested for inhibition of [3H]MK-801 binding to N-methyl-d-aspartate receptors(NMDA) of rat brain cortical membranes.; assay type: cell membranes, Membrane
Outline: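 [³H]MK801 displacement in rat brain cortical membranes, run by a previously described method. Compounds with IC50 < 300 µM were counted as potential NMDA antagonists.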

[7] = biological target: T1, Glutamate receptor ionotropic, AMPA (Rattus norvegicus); test: Inhibition of AMPA(glutamate) preferring non-NMDA receptors was measured in oocytes expressing rat brain poly(A)+ RNA. Number of cells examined are 5; assay type: functional, cell-based; conditions: Oocyte; outline: as §1
[8] = biological target: T2, Glutamate NMDA receptor (Rattus norvegicus); test: Inhibition of NMDA(glycine) receptors was measured in oocytes expressing cloned rat brain receptor subunits (NR1a/2C). Number of cells examined are 7; assay type: functional, cell-based; conditions: Oocyte
Mus musculus = test: In vivo potency in mouse maximum electroshock-inducedseizure after i.v. administration; assay type: functional; conditions: iv
[9] = biological target: T1, Glutamate receptor ionotropic, AMPA (Rattus norvegicus); test: Inhibition of AMPA(glutamate) preferring non-NMDA receptors was measured in cultured rat cortical neurons. Number of cells examined are 8
[10] = biological target: T2, Glutamate NMDA receptor (Rattus norvegicus); test: Inhibition of NMDA(glycine) receptors was measured in oocytes expressing cloned rat brain receptor subunits (NR1a/2C). Number of cells examined are 2; assay type: functional, cell-based; conditions: Oocyte
[11] = biological target: T2, Glutamate NMDA receptor (Rattus norvegicus); test: Inhibition of NMDA(glycine) receptors was measured in oocytes expressing cloned rat brain receptor subunits (NR1a/2C). Number of cells examined are 4; assay type: functional, cell-based; conditions: Oocyte
[12] = biological target: AMPA receptor (Rattus norvegicus); test: Inhibition of AMPA(glutamate) preferring non-NMDA receptors was measured in oocytes expressing rat brain poly(A)+ RNA. Number of cells examined are 6; conditions: Oocyte
[13] = biological target: T1, Glutamate receptor ionotropic, AMPA (Rattus norvegicus); test: Inhibition of AMPA(glutamate) preferring non-NMDA receptors was measured in oocytes expressing rat brain poly(A)+ RNA. Number of cells examined are 3; assay type: functional, cell-based; conditions: Oocyte; outline: as §1
[14] = biological target: T1, Glutamate receptor ionotropic, AMPA (Rattus norvegicus); test: Inhibition of AMPA(glutamate) preferring non-NMDA receptors was measured in cultured rat cortical neurons. Number of cells examined are 2

Ratio [1]: 40 | IC50 (Glutamate NMDA receptor [2]): 0.13 µM | Kb [3]: 9.9 µM | Kb [4]: 6.4 µM | Kb [5]: 0.25 µM and 0.47 µM
SMILES: Cc1ccc2c(O)cc(=O)c(=O)[nH]c2c1

IC50 (Glutamate NMDA receptor [6]): > 300 µM
SMILES: O=Nc1c(O)c2ccccc2[nH]c(=O)c1=O

Ratio [1]: 77 | Kb [7]: 2 µM | Kb [8]: 0.026 µM | IC50 (Glutamate NMDA receptor [2]): 0.013 µM | Kb [9]: 10 µM
SMILES: O=c1cc(O)c2ccc(Cl)cc2[nH]c1=O
ED50 (Mus musculus): 13 mg/kg

IC50 (Glutamate NMDA receptor [6]): > 300 µM
SMILES: O=c1cc(O)c2cc(Br)ccc2[nH]c1=O

IC50 (Glutamate NMDA receptor [6]): > 300 µM
SMILES: Cc1cccc2c(O)cc(=O)c(=O)[nH]c12

IC50 (Glutamate NMDA receptor [6]): > 300 µM
SMILES: Cc1ccc(C)c2c(O)cc(=O)c(=O)[nH]c12

IC50 (Glutamate NMDA receptor [2]): > 100 µM | Kb [10]: > 55 µM
SMILES: O=c1cc(O)c(=O)c2ccccc2[nH]1

IC50 (Glutamate NMDA receptor [6]): > 300 µM
SMILES: Cc1c[nH]c(=O)c(O)cc1=O

IC50 (Glutamate NMDA receptor [2]): > 100 µM
SMILES: CC(=O)Nc1ccc2[nH]c(=O)c(O)cc(=O)c2c1

Ratio [1]: 100 | Kb [11]: 0.026 µM | IC50 (Glutamate NMDA receptor [2]): 0.079 µM | Kb [12]: 2.7 µM
SMILES: O=c1cc(O)c2ccc(Br)cc2[nH]c1=O

IC50 (Glutamate NMDA receptor [6]): > 300 µM
SMILES: Cc1ccc2[nH]c(=O)c(O)cc(=O)c2c1C

IC50 (Glutamate NMDA receptor [2]): 12 µM
SMILES: O=c1cc(O)c2cc([N+](=O)[O-])ccc2[nH]c1=O

IC50 (Glutamate NMDA receptor [6]): > 300 µM
SMILES: O=C(Nc1ccc2[nH]c(=O)c(=O)cc(O)c2c1)C(F)(F)F

Ratio [1]: 25 | IC50 (Glutamate NMDA receptor [2]): 0.49 µM | Kb [3]: 5.3 µM | Kb [5]: 0.21 µM
SMILES: O=c1cc(O)c2ccc(F)cc2[nH]c1=O

IC50 (Glutamate NMDA receptor [2]): 2.2 µM
SMILES: Cc1cc2[nH]c(=O)c(O)cc(=O)c2c(C)c1[N+](=O)[O-]

Ratio [1]: 44 | Kb [11]: 0.086 µM | IC50 (Glutamate NMDA receptor [2]): 0.24 µM | Kb [3]: 3.8 µM
SMILES: Cc1cc2[nH]c(=O)c(O)cc(=O)c2cc1C
ED50 (Mus musculus): 6.3 mg/kg

IC50 (Glutamate NMDA receptor [6]): > 300 µM
SMILES: O=c1ccc(=O)c2ccccc2[nH]1

IC50 (Glutamate NMDA receptor [2]): 5.1 µM
SMILES: CCc1ccc2c(O)cc(=O)c(=O)[nH]c2c1

IC50 (Glutamate NMDA receptor [2]): 13 µM
SMILES: Cc1cccc2[nH]c(=O)c(O)cc(=O)c12

IC50 (Glutamate NMDA receptor [6]): > 300 µM
SMILES: [N-]=[N+]=Nc1ccc2[nH]c(=O)c(=O)cc(O)c2c1

Ratio [1]: 32 | Kb [13]: 42 µM | Kb [11]: 1.3 µM | IC50 (Glutamate NMDA receptor [2]): 0.83 µM | Kb [14]: 65 µM
SMILES: O=c1cc(O)c2ccccc2[nH]c1=O

IC50 (Glutamate NMDA receptor [2]): 0.3 µM
SMILES: Cc1cc(C)c2c(O)cc(=O)c(=O)[nH]c2c1
ED50 (Mus musculus): 3.9 mg/kg

IC50 (Glutamate NMDA receptor [6]): > 300 µM
SMILES: Cc1cc(C)c2[nH]c(=O)c(O)cc(=O)c2c1
